pEC50, pIC50, pKi: −log10 of the molar value. Each block holds one compound with its values, some of them ahead of it.
Key:
[1] = test system: Human immunodeficiency virus 1; test: Ratio of EC50 for HIV1 mutant strain 6 to EC50 for wild type HIV1; format: functional
[2] = Metabolic stability in dog liver microsomes assessed as compound remaining at 5 uM in presence of 0.5 uM ritonavir by RP-HPLC; format: ADME, Canis lupus familiaris, Microsome; conditions: with ritonavir 0.5 uM, read-out: Stability
[3] = test system: Human immunodeficiency virus 1; test: Antiviral activity against HIV1 mutant strain 3; format: functional, organism-based
[4] = Tmax in Beagle dog at 15 mg/kg, po; format: ADME, organism-based, Canis lupus familiaris; parameters: dose 15 mg/kg, route oral; conditions: in vivo
[5] = Metabolic stability in rat liver microsomes assessed as compound remaining at 5 uM in presence of 2.5 uM ritonavir by RP-HPLC; format: ADME, Microsome; conditions: with ritonavir 2.5 uM, read-out: Stability
Liver [6] = test: Metabolic stability in dog liver microsomes assessed as compound remaining in presence of UDPGA by RP-HPLC; format: ADME, Canis lupus familiaris, Microsome
Outline: (§1)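 Test drug at 5 µM incubated with liver microsomes (0.5 mg/ml) plus cofactor (1 mM NADPH or 5 mM UDPGA) at 37 °C for 30 min. Residual drug measured by RP-HPLC. Values are the mean percent remaining of duplicates.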

[7] = test system: Human immunodeficiency virus 1; test: Ratio of EC50 for HIV1 mutant strain 3 to EC50 for wild type HIV1; format: functional
[8] = test system: Human immunodeficiency virus 1; test: Antiviral activity against HIV1 mutant strain 4; format: functional, organism-based
[9] = Metabolic stability in rat liver microsomes assessed as compound remaining at 5 uM by RP-HPLC; format: ADME, Microsome; conditions: read-out: Stability; outline: as §1
[10] = test system: Human immunodeficiency virus 1; test: Ratio of EC50 for HIV1 mutant strain 2 to EC50 for wild type HIV1; format: functional
Outline: (§2)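 PhenoSense phenotypic assay. Strain 2 protease carries L10I, G16A, K45V, F53L, I54V, K55N, D60E, L63P, A71V, I72K, V77I, V82F, I84V, L90M, I93L. EC50 in µM. Fold change is versus the wild-type EC50.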

[11] = test system: Human immunodeficiency virus 1; test: Ratio of EC50 for HIV1 mutant strain 1 to EC50 for wild type HIV1; format: functional
Outline: (§3)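 PhenoSense phenotypic susceptibility assay on multi-drug-resistant clinical HIV-1 protease variant strains, run in parallel with a wild-type reference. EC50 read in µM. Fold change is mutant EC50 divided by wild-type EC50.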

Liver [12] = test: Metabolic stability in dog liver microsomes assessed as compound remaining in presence of NADPH by RP-HPLC; format: ADME, Canis lupus familiaris, Microsome; outline: as §1
[13] = test system: Human immunodeficiency virus 1; test: Antiviral activity against HIV1 mutant strain 2; format: functional, organism-based; outline: as §2
[14] = test system: Human immunodeficiency virus 1; test: Antiviral activity against HIV1 3B in presence of 50% human serum; format: functional, organism-based; conditions: Human immunodeficiency virus 1, 3B
[15] = Metabolic stability in human liver microsomes assessed as compound remaining at 5 uM in presence of UDPGA by RP-HPLC; format: ADME, Microsome; conditions: read-out: Stability; outline: as §1
[16] = Tmax in Beagle dog at 15 mg/kg, po co-administered with 7.5 mg/kg of ritonavir, po; format: ADME, organism-based, Canis lupus familiaris; conditions: in vivo
[17] = Metabolic stability in rat liver microsomes assessed as compound remaining at 5 uM in presence of 0.5 uM ritonavir by RP-HPLC; format: ADME, Microsome; conditions: with ritonavir 0.5 uM, read-out: Stability
[18] = Plasma concentration in Beagle dog at 15 mg/kg, po after 12 hrs; format: ADME, organism-based, Canis lupus familiaris; parameters: dose 15 mg/kg, route oral
[19] = test system: Human immunodeficiency virus 1; test: Antiviral activity against HIV1 mutant strain 6; format: functional, organism-based
[20] = Cmax in Beagle dog at 15 mg/kg, po; format: ADME, organism-based, Canis lupus familiaris; parameters: dose 15 mg/kg, route oral; conditions: in vivo
[21] = test system: Human immunodeficiency virus 1; test: Antiviral activity against HIV1 3B; format: functional, organism-based; conditions: Human immunodeficiency virus 1, 3B
[22] = Plasma concentration in Beagle dog at 15 mg/kg, po after 12 hrs co-administered with 7.5 mg/kg of ritonavir, po; format: ADME, organism-based, Canis lupus familiaris
[23] = Metabolic stability in dog liver microsomes assessed as compound remaining at 5 uM in presence of 2.5 uM ritonavir by RP-HPLC; format: ADME, Canis lupus familiaris, Microsome; conditions: with ritonavir 2.5 uM, read-out: Stability
[24] = test system: Human immunodeficiency virus 1; test: Ratio of EC50 for HIV1 mutant strain 4 to EC50 for wild type HIV1; format: functional
[25] = Cmax in Beagle dog at 15 mg/kg, po co-administered with 7.5 mg/kg of ritonavir, po; format: ADME, organism-based, Canis lupus familiaris; parameters: dose 15 mg/kg, route oral; conditions: in vivo
[26] = Volume of distribution at steady state in Beagle dog at 15 mg/kg, iv; format: ADME, organism-based, Canis lupus familiaris; parameters: dose 15 mg/kg, route intravenous; conditions: in vivo, read-out: Vdss
[27] = Metabolic stability in human liver microsomes assessed as compound remaining at 5 uM in presence of 0.5 uM ritonavir by RP-HPLC; format: ADME, Microsome; conditions: with ritonavir 0.5 uM, read-out: Stability
[28] = Metabolic stability in human liver microsomes assessed as compound remaining at 5 uM in presence of 2.5 uM ritonavir by RP-HPLC; format: ADME, Microsome; conditions: with ritonavir 2.5 uM, read-out: Stability
[29] = Oral bioavailability in Beagle dog at 15 mg/kg; format: ADME, organism-based, Canis lupus familiaris; conditions: in vivo
[30] = test system: Human immunodeficiency virus 1; test: Antiviral activity against wild type HIV1; format: functional, organism-based
[31] = test system: Human immunodeficiency virus 1; test: Ratio of EC50 for HIV1 mutant strain 7 to EC50 for wild type HIV1; format: functional
Outline: (§4)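 PhenoSense phenotypic assay. Strain 7 protease mutations include T4A, L10I, K20R, L23I, L33F, E35D, M36I, K43T, M46L. EC50 in µM. Fold change is versus the wild-type EC50.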

[32] = test system: Human immunodeficiency virus 1; test: Antiviral activity against HIV1 mutant strain 1; format: functional, organism-based; outline: as §3
[33] = Metabolic stability in human liver microsomes assessed as compound remaining at 5 uM by RP-HPLC; format: ADME, Microsome; conditions: read-out: Stability; outline: as §1
[34] = test system: Human immunodeficiency virus 1; test: Antiviral activity against HIV1 mutant strain 7; format: functional, organism-based; outline: as §4
[35] = Metabolic stability in dog liver microsomes assessed as compound remaining at 5 uM by RP-HPLC; format: ADME, Canis lupus familiaris, Microsome; conditions: read-out: Stability; outline: as §1
Protease = Protease (Human immunodeficiency virus 1, UniProt Q9YQ12); test: Inhibition of HIV1 protease
Protease, sequence (Q9YQ12 whole entry): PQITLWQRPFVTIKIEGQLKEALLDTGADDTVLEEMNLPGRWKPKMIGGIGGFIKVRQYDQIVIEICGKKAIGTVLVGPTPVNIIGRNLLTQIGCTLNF

[36] = test system: Human immunodeficiency virus 1; test: Antiviral activity against multidrug resistant HIV1; format: functional, organism-based; outline: as §3
[37] = AUC in Beagle dog at 15 mg/kg, po co-administered with 7.5 mg/kg of ritonavir, po; format: ADME, organism-based, Canis lupus familiaris; conditions: plasma
[38] = Plasma clearance in Beagle dog at 15 mg/kg, iv; format: ADME, organism-based, Canis lupus familiaris; parameters: dose 15 mg/kg, route intravenous
[39] = test system: Human immunodeficiency virus 1; test: Antiviral activity against HIV1 mutant strain 5; format: functional, organism-based
[40] = test system: Human immunodeficiency virus 1; test: Ratio of EC50 for HIV1 mutant strain 5 to EC50 for wild type HIV1; format: functional
[41] = AUC in Beagle dog at 15 mg/kg, po; format: ADME, organism-based, Canis lupus familiaris; parameters: dose 15 mg/kg, route oral; conditions: plasma
[42] = Metabolic stability in human liver microsomes assessed as compound remaining at 5 uM in presence of NADPH by RP-HPLC; format: ADME, Microsome; conditions: read-out: Stability; outline: as §1

Compound: COc1cccc(C[C@H](NC(=O)c2cccc(N)c2Cl)[C@H](O)C(=O)N2CSC(C)(C)[C@H]2C(=O)NCc2c(C)cccc2C)c1
Ratio EC50 [1]: 17
remaining at 5 µM [2]: 90%
pEC50 [3]: 6.91
Tmax [4]: 2 h
remaining at 5 µM [5]: 55%
Stability (Liver [6]): > 95%
Ratio EC50 [7]: 22
pEC50 [8]: 7.66
remaining at 5 µM [9]: 21%
Ratio EC50 [10]: 19
Ratio EC50 [11]: 27
Stability (Liver [12]): 47%
pEC50 [13]: 6.97
pEC50 [14]: 8.22
remaining at 5 µM [15]: > 95%
Tmax [16]: 3 h
remaining at 5 µM [17]: 41%
concentration at 12 h [18]: 0.13 µM
pEC50 [19]: 7.02
Cmax [20]: 2.8 µM
pEC50 [21]: 8.40
concentration at 12 h [22]: 2.95 µM
remaining at 5 µM [23]: > 95%
Ratio EC50 [24]: 4
Cmax [25]: 5.3 µM
Vd [26]: 1.3 L/kg
remaining at 5 µM [27]: 93%
remaining at 5 µM [28]: > 95%
bioavailability [29]: 71%
pEC50 [30]: 8.25
Ratio EC50 [31]: 7
pEC50 [32]: 6.82
remaining at 5 µM [33]: 49%
pEC50 [34]: 7.38
remaining at 5 µM [35]: 36%
pKi (Protease): 9.87
pIC50 [36]: 7.66
AUC [37]: 52.8 µM·h
clearance [38]: 1.1 L/h/kg
pEC50 [39]: 6.67
Ratio EC50 [40]: 38
AUC [41]: 15.6 µM·h
remaining at 5 µM [42]: 64%

remaining at 5 µM [2]: 92%
Tmax [4]: 0.5 h
remaining at 5 µM [5]: 31%
Stability (Liver [6]): 91%
remaining at 5 µM [9]: 12%
Stability (Liver [12]): 49%
pEC50 [14]: 7.28
remaining at 5 µM [15]: 55%
remaining at 5 µM [17]: 16%
concentration at 12 h [18]: 0.03 µM
Cmax [20]: 3.1 µM
pEC50 [21]: 7.59
remaining at 5 µM [23]: 93%
Vd [26]: 1.6 L/kg
remaining at 5 µM [27]: 56%
remaining at 5 µM [28]: 59%
bioavailability [29]: 25%
remaining at 5 µM [33]: 13%
remaining at 5 µM [35]: 46%
pKi (Protease): 10.46
clearance [38]: 0.9 L/h/kg
AUC [41]: 6.5 µM·h
remaining at 5 µM [42]: 27%
Compound: Cc1ccccc1CNC(=O)[C@H]1N(C(=O)[C@@H](O)[C@H](Cc2ccccc2)NC(=O)c2cccc(O)c2C)CSC1(C)C

From ChEMBL document CHEMBL1143257, “Structure-activity relationships of novel HIV-1 protease inhibitors containing the 3-amino-2-chlorobenzoyl-allophenylnorstatine structure” (Bioorg Med Chem, 2008)
